The record followed here is PubChem BioAssay.

Calls of active or inactive are those of the source.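 The calls were made as follows, unless noted: active = a full or partial loss of lipid-probe fluorescence in the fish gall bladder, intestine or both, judged by eye; inactive = no fluorescence loss, or compound toxic to the fish.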

Assay [1] in a line: inhibitors of TNFa-induced NFkB p65 translocation, primary screen, imaging, HUVEC, MLSMR starter and 10KST1 sets (AID 438;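 active = inhibition above 20% together with a positive visual image hit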;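 also: compound added about 3h40 before a 20 min TNFalpha stimulation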;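 as to inhibition: signal is the nuclear over cytoplasmic p65 intensity ratio per well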). The conditions noted are these: HUVEC TNFa-induced p65 nuclear translocation; cell count: measured here: nuclei count (cytotoxicity indicator), at 2.08 µM; inhibition: at 2 µM, stronger effect = higher value, 0% TNFa-plus-vehicle, 100% no-TNFa wells.
The nature of assay [2]: endothelial E-selectin expression blockers – imaging, HUVEC, immunofluorescence, MLSMR starter and 10KST1 sets, primary screen (AID 487;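 active = visually confirmed hit in the image check and inhibition above 20%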;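 as to inhibition: signal is fraction of cell area covered by stained E-selectin grains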;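 as to nuclei count: 100% = median nuclei count of all wells on the same plate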). To be noted: HUVEC TNFalpha-induced E-selectin immunofluorescence imaging, at 2 µM; inhibition: stronger effect = higher value; nuclei count: measured here: cell number, toxicity.
Assay [3] in a line: Primary imaging screen for DUSP6 inhibitors that restore phospho-Erk in transfected HeLa cells, chemical complementation (AID 609;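 active = compounds giving at least 50% inhibition in the cell-based MKP-3 phosphatase rescue imaging test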;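 as to inhibition: phospho-Erk level distribution per well compared with pooled transfected vehicle control wells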). To be noted: HeLa MKP-3 transfected, phospho-Erk imaging KS statistic, at 10 µM, cells stimulated with TPA for 15 min.
Assay [4] has as its target Dual specificity protein phosphatase 6 (Homo sapiens) (UniProt Q16828). The description is as above. The conditions noted are these: HeLa MKP-3 transfected, phospho-Erk imaging KS statistic; at 10 µM; stronger effect = higher value; cells stimulated with TPA for 15 min.
The target in assay [5] is Voltage-gated potassium channel subunit beta-2 (Rattus norvegicus) (UniProt P62483). The assay can be described thus: inhibitors of rat Kvbeta2 reductase activity – biochemical, NADPH fluorescence, primary screen (AID 622;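 active = fluorescence slope higher than the sample average by over 3 SD, cut at about -0.22 in these data, passing the limit was not always enough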;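 also: slope of raw intensity against log time taken from 70 to 1610 s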). The conditions noted are these: recombinant KvBeta, 4-cyanobenzaldehyde reduction, at 10 µM, stronger effect = higher value.
Voltage-gated potassium channel subunit beta-2 (Rattus norvegicus), sequence (P62483 whole entry, looked up): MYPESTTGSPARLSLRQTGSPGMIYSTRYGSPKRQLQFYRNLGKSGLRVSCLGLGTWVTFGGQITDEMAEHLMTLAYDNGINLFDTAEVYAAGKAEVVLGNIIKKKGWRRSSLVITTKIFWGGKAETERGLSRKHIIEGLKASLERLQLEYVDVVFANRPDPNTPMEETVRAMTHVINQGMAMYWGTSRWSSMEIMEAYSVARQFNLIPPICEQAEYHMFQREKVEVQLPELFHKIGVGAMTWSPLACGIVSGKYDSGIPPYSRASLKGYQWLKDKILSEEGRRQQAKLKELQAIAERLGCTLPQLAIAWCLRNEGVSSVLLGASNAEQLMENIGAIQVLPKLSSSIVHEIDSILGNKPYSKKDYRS
Assay [6] has the same target. In words: enhancers of rat Kvbeta2 NADPH turnover – biochemical, NADPH fluorescence, primary screen (AID 623;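 active = NADPH fluorescence slope more negative than the mean of all samples by about 3 SD, 99.7% confidence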;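 also: fluorescence intensity change per second fitted from 20 to 320 s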). To be noted: Recombinant KvBeta, NADPH fluorescence decrease slope, 10 min; at 10 µM; stronger effect = lower value.
Assay [7] deals with Muscarinic acetylcholine receptor M4 (Homo sapiens) (UniProt P08173). The assay can be described thus: M4-linked GIRK flux change, two-sided – cell-based, HEK293 M4/GIRK, thallium flux, BTC-AM, M4 allosteric agonist project, primary screen (AID 625;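 active = fluorescence slope after compound addition differing from the mean of all tested samples at 99.7% confidence, mostly higher but some lower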;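 also: thallium influx through GIRK channels coupled to M4 in HEK293 cells with BTC-AM dye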). The conditions noted are these: at 10 µM, actives lie on both sides. The procedure, abridged: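 Material: M4/GIRK1/GIRK2 stable HEK293 cell line. Medium: pH 7.3 thallium assay buffer. Dosing: single compound concentration, 10 µM final. Schedule: 1 h dye loading, 2 min kinetic read. Measured by: kinetic fluorescence with BTC-AM dye. Read-out: post-addition slope, 15–24 s, of baseline-normalized fluorescence. Benchmarks: carbachol and DMSO controls.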
Muscarinic acetylcholine receptor M4 (Homo sapiens), sequence (P08173 whole entry, looked up): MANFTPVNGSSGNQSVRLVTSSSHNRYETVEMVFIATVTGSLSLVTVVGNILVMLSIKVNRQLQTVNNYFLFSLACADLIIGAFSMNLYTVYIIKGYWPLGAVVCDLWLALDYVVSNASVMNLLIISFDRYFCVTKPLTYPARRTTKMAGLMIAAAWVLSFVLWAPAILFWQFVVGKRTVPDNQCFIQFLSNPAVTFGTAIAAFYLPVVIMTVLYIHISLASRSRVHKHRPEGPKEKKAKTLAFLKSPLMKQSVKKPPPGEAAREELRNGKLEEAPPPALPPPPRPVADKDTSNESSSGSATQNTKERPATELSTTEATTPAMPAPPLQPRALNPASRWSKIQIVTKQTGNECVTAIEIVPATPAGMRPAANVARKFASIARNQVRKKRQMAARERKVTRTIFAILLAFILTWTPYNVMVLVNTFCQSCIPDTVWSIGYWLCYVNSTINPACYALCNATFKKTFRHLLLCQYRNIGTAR

The nature of assay [8]: inhibitors of larval lipid processing in zebrafish, primary screen, whole organism, PED6 fluorescence, gall bladder and intestine (AID 686).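 Also: larvae 5 to 7 days old with five fish per well; signal comes from phospholipase A2 cleavage of quenched PED6 carried via bile; overnight exposure to compound and PED6 before scoring.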 The conditions noted are these: Zebrafish larvae PED6 lipid processing, fluorescence scoring; screened at 20 µM (by protocol). The procedure, abridged: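 System: live zebrafish larvae aged 5-7 days, whole organism; measure: graded gall bladder and intestinal fluorescence inhibition per well; incubation: overnight exposure; reagent: ingested quenched lipid PED6 at 100 nM; signal: By-eye fluorescence microscopy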

Assay [9] is described as follows: loss of swimming-algae plug formation – whole organism, Chlamydomonas reinhardtii, WT vs cilia-less mutant, absorbance, 96-well, primary screen (AID 463189;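 active = inhibition at or above 50% relative to wild type and mutant plate controls; inactive = inhibition below 50%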;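 also: 0% = wild type cc124 cells in DMSO and 100% = ciliumless bld1 mutant cells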). To be noted: Chlamydomonas reinhardtii gravitaxis, OD600 absorbance, 2 days; at 10 µM; stronger effect = higher value.
[10] abbreviates: measured here: cell density z-score.
Where [11] appears, read: measured here: nuclear c-Myc green intensity z-score.
Where [12] appears, read: measured here: nuclear pErk red intensity z-score, stronger effect = higher value.

Dual specificity protein phosphatase 6 (Homo sapiens), sequence (Q16828 whole entry, looked up): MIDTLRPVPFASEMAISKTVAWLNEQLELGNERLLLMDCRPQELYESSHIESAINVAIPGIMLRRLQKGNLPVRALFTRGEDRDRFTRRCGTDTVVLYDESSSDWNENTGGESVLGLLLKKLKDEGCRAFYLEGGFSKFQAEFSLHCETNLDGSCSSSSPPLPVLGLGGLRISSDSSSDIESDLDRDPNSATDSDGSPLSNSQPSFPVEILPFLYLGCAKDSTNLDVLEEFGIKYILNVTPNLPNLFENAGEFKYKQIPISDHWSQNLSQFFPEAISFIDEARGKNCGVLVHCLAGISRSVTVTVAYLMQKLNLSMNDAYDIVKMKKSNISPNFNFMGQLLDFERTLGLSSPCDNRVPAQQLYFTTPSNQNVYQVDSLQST

As for `CC(=O)Nc1ccc(NCC(O)COc2ccccc2)cc1` (stereo unspecified), the cell count in assay [1] amounted to 374. In addition, the inhibition is 6.4% (inactive) in [1], 6.8% (inactive) in assay [2], -2.59% (inactive) in assay [4] and 22.2% (inactive) in [9]. The nuclei count in assay [2] came to 81.4%. Besides, the values for the z-score in [3] (setting [10]), in [3] (setting [11]) and in assay [3] (setting [12]) were -1.13, -0.751 and 0.509, respectively. Also, the fluorescence slope in assay [5] was -0.495 (inactive); in [7], 0.00402 (inactive). For the same compound, the NADPH fluorescence slope in assay [6] is -6.3e-05 (inactive). Moreover, the result in [8] was inactive.

As for `O=C(C(c1ccccc1)N1CCOCC1)N1CCOCC1` (stereo unspecified), in assay [1], the cell count was 733. For the same compound, the inhibition was -13.6% (inactive) in [1], -25.3% (inactive) in assay [2], -9.53% (inactive) in assay [4] and -3.52% (inactive) in assay [9]. In [2], this compound displayed a nuclei count of 159%. The figures for the z-score in assay [3] (setting [10]), in assay [3] (setting [11]) and in assay [3] (setting [12]) were -0.0327, 1.84 and -0.87, respectively. The results for the fluorescence slope in assay [5] and in assay [7] were -0.431 (inactive) and 0.00553 (inactive), respectively. In assay [6], the NADPH fluorescence slope was -2.2e-05 (inactive). For the same compound, in assay [8], the call was inactive.

On to `C=CCNc1nc(N2CCOCC2)c(C#N)c2c1CN(C)CC2`, for which, in assay [1], the cell count turned out to be 600. Besides, the inhibition in [1] was -5.7% (inactive); in assay [2], -83.6% (inactive); in assay [4], 9.07% (inactive); in assay [9] it was 1.91% (inactive). The compound further came in with a nuclei count in [2] of 138%. Further, the z-score in assay [3] (setting [10]) is 0.63; in [3] (setting [11]), -0.71; in assay [3] (setting [12]), 0.0349. The fluorescence slope was -0.417 (inactive) in [5] and 0.00406 (inactive) in assay [7]. Moreover, in [6], the NADPH fluorescence slope was -9.1e-05 (inactive). Besides, the compound was classed as inactive in assay [8].

Turning to `N#Cc1nc(-c2cccs2)oc1NCc1ccc2c(c1)OCO2`, in assay [1], the cell count came out at 624. The inhibition was -4.4% (inactive) in [1], -132% (inactive) in [2], 7.83% (inactive) in [4] and 30.7% (inactive) in assay [9]. The compound also came in with a nuclei count in assay [2] of 157%. Besides, the z-score in assay [3] (setting [10]) is -0.376; in assay [3] (setting [11]) it was -0.933; in [3] (setting [12]), 0.595. In addition, the figures for the fluorescence slope in assay [5] and in assay [7] were -0.404 (inactive) and 0.00406 (inactive), respectively. Besides, the NADPH fluorescence slope in [6] was -1.3e-05 (inactive). Also, the compound was called inactive in assay [8].

Consider `COC(=O)c1cc(Br)c(=O)n(Cc2ccco2)c1`, for which the cell count in assay [1] came to 518. In addition, the inhibition was -0.8% (inactive) in assay [1], 34.7% (inactive) in assay [2], 1.9e-07% (inactive) in assay [4] and -6.69% (inactive) in assay [9]. Moreover, the nuclei count in assay [2] was 159%. The values for the z-score in [3] (setting [10]), in assay [3] (setting [11]) and in [3] (setting [12]) were -0.341, 0.91 and -1.02, respectively. The fluorescence slope was -0.411 (inactive) in assay [5] and 0.00519 (inactive) in assay [7]. In addition, the NADPH fluorescence slope in [6] is -3.2e-05 (inactive). Also, the call in assay [8] was inactive.

For the compound `CCOC(=O)C1=C(C)NC(=O)C1CC(=O)Nc1ccccc1` (stereo unspecified), the cell count in assay [1] turned out to be 377. Moreover, the inhibition was -4.8% (inactive) in assay [1], -73.4% (inactive) in [2], 3.42% (inactive) in [4] and -5.87% (inactive) in [9]. The nuclei count in assay [2] worked out at 139%. Also, the values for the z-score in assay [3] (setting [10]), in assay [3] (setting [11]) and in assay [3] (setting [12]) were -0.173, 0.561 and 0.408, respectively. For the same compound, the fluorescence slope was -0.443 (inactive) in assay [5] and 0.00567 (inactive) in assay [7]. Moreover, the NADPH fluorescence slope in assay [6] was -0.000122 (inactive). Moreover, the compound was classed as inactive in [8].

Regarding `CCc1ccc(-c2cn3nc(C)c(C)nc3n2)cc1`, the cell count in [1] stood at 539. The inhibition in [1] is -0.3% (inactive); in assay [2], 5.5% (inactive); in assay [4] it was 9.91% (inactive); in [9], 23.7% (inactive). The compound also came in with a nuclei count in [2] of 143%. In addition, the z-score in assay [3] (setting [10]) was 0.256; in assay [3] (setting [11]) it was -1.56; in [3] (setting [12]) it was -0.591. Besides, the fluorescence slope is -0.0112 (inactive) in assay [5] and 0.00271 (inactive) in assay [7]. Moreover, the NADPH fluorescence slope in assay [6] is 2.5e-06 (inactive). Besides, in assay [8], the outcome was inactive.

As a reminder, the inhibition is the relative decrease from the control value, in per cent.
